Experimental data reported in ChEMBL document CHEMBL1152494, “Synthesis of some new 1,3,4-thiadiazol-2-ylmethyl-1,2,4-triazole derivatives and investigation of their antimicrobial activities” (2009).
Active and inactive are the calls of the source. The rule behind the calls is not given here.

Key:
Enterococcus faecalis = assay: Antimicrobial activity against Enterococcus faecalis ATCC 29212 after 18 hrs by agar-well diffusion assay; assay type: functional
Summary of the method: (§1)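 Organisms suspended in Mueller Hinton broth, diluted to about 10⁶ cfu/mL, and flood-inoculated onto Mueller Hinton agar, then dried. Samples dissolved in DMSO were added to 5 mm wells cut in the agar. Plates were incubated 18 h at 35 °C, and inhibition zones were measured. Ampicillin was the standard drug, with a DMSO solvent control.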

Staphylococcus aureus = assay: Antimicrobial activity against Staphylococcus aureus ATCC […] after 18 hrs by agar-well diffusion assay; assay type: functional, ATCC 25923; summary of the method: as §1
Pseudomonas aeruginosa = assay: Antimicrobial activity against Pseudomonas aeruginosa ATCC 27853 after 18 hrs by agar-well diffusion assay; assay type: functional; summary of the method: as §1
[1] = system: Yersinia pseudotuberculosis; assay: Antimicrobial activity against Yersinia pseudotuberculosis ATCC 911 after 18 hrs by agar-well diffusion assay; assay type: functional
Summary of the method: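 Bacteria were suspended in Mueller Hinton broth at about 10⁶ cfu/mL and flood-inoculated onto Mueller Hinton agar, then dried. Samples in DMSO went into 5-mm cork-bored wells. Plates were incubated 18 h at 35 °C and the zone of inhibition was read. Ampicillin was the standard, with a DMSO solvent control.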

Candida tropicalis = assay: Antimicrobial activity against Candida tropicalis ATCC 13803 after 18 hrs by agar-well diffusion assay; assay type: functional
Summary of the method: (§2)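 Yeast suspended in Mueller Hinton broth at about 10⁶ cfu/mL and flood-inoculated onto Sabouraud dextrose agar, then dried. Samples dissolved in DMSO were placed in 5 mm wells bored in the agar. After 18 h at 35 °C, the zone of inhibition was measured. Fluconazole was the standard drug, with a DMSO solvent control.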

Escherichia coli = assay: Antimicrobial activity against Escherichia […] after 18 hrs by agar-well diffusion assay; assay type: functional; summary of the method: as §1
Candida albicans = assay: Antimicrobial activity against Candida albicans ATCC 60193 after 18 hrs by agar-well diffusion assay; assay type: functional; summary of the method: as §2
Bacillus cereus = assay: Antimicrobial activity against Bacillus cereus 702 Roma after 18 hrs by agar-well diffusion assay; assay type: functional; summary of the method: as §1

Structure (SMILES)	inhibition zone (IZ) (Enterococcus faecalis)	inhibition zone (IZ) (Staphylococcus aureus) [mm]	inhibition zone (IZ) (Pseudomonas aeruginosa)	inhibition zone (IZ) [1]	inhibition zone (IZ) (Candida tropicalis)	inhibition zone (IZ) (Escherichia coli)	inhibition zone (IZ) (Candida albicans)	inhibition zone (IZ) (Bacillus cereus)	inhibition zone (IZ) (Staphylococcus aureus; ATCC 25923)
Cc1ccc(-c2nn(CC(=O)NNC(=S)Nc3ccc(F)cc3)c(=O)n2N)cc1	30 mm	30	35 mm	28 mm	inactive	34 mm	inactive	22 mm	–
Cc1ccc(-c2nn(Cc3nnc(N(C)c4ccccc4)s3)c(=O)n2N)cc1	inactive	–	inactive	inactive	6 mm	inactive	inactive	7 mm	inactive
COc1ccc(/C=N/n2c(-c3ccc(C)cc3)nn(Cc3nnc(S)n3-c3ccc(F)cc3)c2=O)cc1	24 mm	26	35 mm	30 mm	inactive	30 mm	inactive	22 mm	–
Cc1ccc(-c2nn(Cc3nnc(S)n3-c3ccccc3)c(=O)n2/N=C/c2ccc(F)cc2)cc1	20 mm	28	30 mm	25 mm	inactive	25 mm	inactive	20 mm	–
CCSc1nnc(Cn2nc(-c3ccc(C)cc3)n(N)c2=O)n1-c1ccc(F)cc1	inactive	8	inactive	inactive	6 mm	inactive	6 mm	9 mm	–
Cc1ccc(-c2nn(Cc3nnc(Nc4ccc(F)cc4)s3)c(=O)n2N)cc1	inactive	–	inactive	inactive	inactive	inactive	inactive	inactive	inactive
Cc1ccc(-c2nn(Cc3nn(CN4CCN(C)CC4)c(=S)n3-c3ccccc3)c(=O)n2N)cc1	inactive	–	inactive	inactive	inactive	inactive	inactive	inactive	inactive
COc1ccc(NC(=S)NNC(=O)Cn2nc(-c3ccc(C)cc3)n(N)c2=O)cc1	28 mm	28	35 mm	25 mm	inactive	24 mm	inactive	22 mm	–
Cc1ccc(-c2nn(Cc3nn(CNCCN4CCOCC4)c(=S)n3-c3ccccc3)c(=O)n2N)cc1	inactive	–	inactive	inactive	inactive	inactive	inactive	inactive	inactive
COc1ccc(-n2c(S)nnc2Cn2nc(-c3ccc(C)cc3)n(N)c2=O)cc1	25 mm	30	30 mm	22 mm	inactive	28 mm	inactive	25 mm	–
Cc1ccc(-c2nn(Cc3nnc(S)n3-c3ccc(F)cc3)c(=O)n2/N=C/c2ccc(F)cc2)cc1	20 mm	24	30 mm	22 mm	inactive	25 mm	inactive	20 mm	–
Cc1ccc(-c2nn(CC(=O)NNC(=S)Nc3ccccc3)c(=O)n2N)cc1	inactive	6	inactive	inactive	inactive	inactive	inactive	inactive	–
COc1ccc(Nc2nnc(Cn3nc(-c4ccc(C)cc4)n(N)c3=O)s2)cc1	20 mm	28	>30 mm	22 mm	inactive	30 mm	inactive	23 mm	–
COc1ccc(-n2c(Cn3nc(-c4ccc(C)cc4)n(N)c3=O)nnc2SC)cc1	inactive	–	inactive	inactive	inactive	inactive	inactive	inactive	inactive
Cc1ccc(-c2nn(Cc3nn(CN4CCN(C)CC4)c(=S)n3-c3ccc(F)cc3)c(=O)n2/N=C/c2ccc(F)cc2)cc1	inactive	–	inactive	inactive	inactive	inactive	inactive	8 mm	inactive
